MrgX1 allo act = allosterically activates human MrgX1 receptor signaling; MrgX1-HEK293, Fluo-4 calcium flux, FDSS; active compounds read high; B-score at 10 µM; hit rate 0.63% among 310,000; AID 588675;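 active = plate-corrected calcium response at least 3 library SD above typical, normal starting fluorescence, not activating the receptor alone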;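 also: compound read alongside a low EC10 to EC30 dose of BAM8-22 agonist; peak minus trough fluorescence over baseline measured at the second addition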
Target sequence (Q96LB2 whole entry, looked up): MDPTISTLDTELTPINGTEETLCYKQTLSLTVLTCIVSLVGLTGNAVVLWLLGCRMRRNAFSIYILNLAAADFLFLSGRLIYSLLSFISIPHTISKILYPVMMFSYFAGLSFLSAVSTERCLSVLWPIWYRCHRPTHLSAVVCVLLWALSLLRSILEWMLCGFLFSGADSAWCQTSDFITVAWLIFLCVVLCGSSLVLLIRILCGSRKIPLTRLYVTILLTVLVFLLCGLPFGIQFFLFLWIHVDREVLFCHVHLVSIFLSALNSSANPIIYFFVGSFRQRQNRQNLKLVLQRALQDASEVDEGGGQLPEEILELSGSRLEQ
RGS4 inh = human RGS4 inhibition. P49798. HEK293 M3R/RGS4 inducible, Fluo-4 calcium flux; active compounds read high; triggered by carbachol at its EC20. B-score at 10 µM. hit rate 0.45% among 310,000. AID 463165;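 active = B-score, a plate-corrected calcium signal, over three deviations above library mean, with baseline fluorescence within five deviations of library mean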;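 also: RGS4 expression induced by doxycycline in cells with stable M3 receptor; B-score is computed from the integrated fluorescence ratio over baseline after carbachol; higher B-score means a larger calcium signal and so more RGS4 inhibition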
Target sequence (P49798 whole entry, looked up): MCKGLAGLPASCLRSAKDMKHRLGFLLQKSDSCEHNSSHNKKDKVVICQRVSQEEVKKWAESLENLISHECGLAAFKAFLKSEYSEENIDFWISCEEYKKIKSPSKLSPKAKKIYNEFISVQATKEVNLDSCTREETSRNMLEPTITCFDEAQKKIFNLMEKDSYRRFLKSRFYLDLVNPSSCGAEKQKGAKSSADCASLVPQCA
MrgX1 agonist = agonists of human MrgX1 receptor. Q96LB2. MrgX1-HEK293 cells, Fluo-4 calcium fluorescence, agonist mode; active compounds read high. B-score at 10 µM. hit rate 0.44% among 310,000;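 active = calcium response B-score plate-corrected fluorescence ratio at least 3 library SD, with starting fluorescence B-score inside 5 SD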
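Test system: HEK293 cells stably expressing human MrgX1 receptor; Input: fifteen thousand cells per well; Dosing: compound delivered in addition one of three; Schedule: overnight seeding, then 1 h dark dye loading; Technique: Fluo-4 NW calcium fluorescence; Measure: B-scored fluorescence response ratio; Controls: positive and negative controls per plate.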
RGS4 act = potentiators or activators of RGS4 | HEK293 M3R/inducible RGS4, carbachol calcium flux Fluo4; active compounds read low | B-score at 10 µM | hit rate 0.92% among 310,000 | AID 463111;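 active = B-score of the integrated calcium signal more than 4 SD below the library mean, with starting fluorescence not abnormally high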;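 also: negative B-score means reduced calcium response which marks RGS4 activation or potentiation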
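System – HEK293 FlpIn-TREx cells, stable M3R, doxycycline-inducible RGS4 · Reagent – ECmax carbachol challenge · Times – compound preincubation 20 min at room temperature before agonist · Technique – Fluo4 fluorescence kinetic imaging of calcium · Measure – B score of integrated Fluo4 ratio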
MrgX1 antagonist = antagonists of human MrgX1 receptor; hit rate 1.3% among 310,000; B-score at 10 µM; MRGX1-HEK293 calcium flux, Fluo-4, BAM8-22 antagonism; active compounds read low;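 active = calcium-response B-score plate-corrected more than 3 library SD below zero, starting fluorescence within 5 deviations, no agonist response on first addition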;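 also: peak minus trough fluorescence over baseline after final BAM8-22 challenge near maximal dose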
* hit, by the source's call; i = inactive; . = no result shown. Hits are enriched below; roughly 3.5% of the tested compounds scored in any of these assays.

SMILES	MrgX1 allo act	RGS4 inh	MrgX1 agonist	RGS4 act	MrgX1 antagonist
O=S(=O)(N/N=C1/CC(c2ccccc2)Oc2ccccc21)c1ccc(Br)cc1 (configuration not stated)	i	i	i	i	-6.7*
CC(C)C(=O)N1CCN(c2ccccc2NC(=O)COc2ccccc2)CC1	i	i	i	i	i
COc1ccc2nc(NC(=O)/C=C/c3ccc4c(c3)OCO4)sc2c1	i	i	i	i	-6.3*
CC(=O)OC1CC(C)N(C(=O)c2ccccc2)c2ccc(C)cc21 (configuration not stated)	i	i	i	i	i
O=C(Nc1ccccc1)c1cn(CCBr)cn1	i	i	i	i	i
COC(=O)c1cn(C(=O)OC)c2ccccc12	i	i	i	i	i
COC(=O)c1sc(NC(=O)CCCn2nc([N+](=O)[O-])cc2C)c(C(=O)OC)c1C	i	i	i	i	-6.1*
COc1ccc(CCn2nc(C)c([N+](=O)[O-])c2C)cc1	i	i	i	i	-6.5*
Cc1oc2c(c1C(=O)c1ccc(Cl)cc1)C(=O)C(=O)c1ccccc1-2	.	i	.	i	.
C[C@H]1CN=C(Nc2ccccc2)N1CCC1CCCC1	i	i	i	i	i
COc1ccc(OC)c(/C=C2\N=C(c3ccccc3)OC2=O)c1	i	i	i	-7.4*	i
CC(C)CN1C(=S)SC(C)(C)C1n1oc(=O)n(-c2ccccc2)c1=O (configuration not stated)	i	i	i	i	i
CCN(CC)CCNC(=O)c1cn(CC)c2ccc(S(=O)(=O)N3CCc4ccccc4C3)cc2c1=O	i	i	i	i	i
Cc1ccccc1C(=O)NNc1ccc([N+](=O)[O-])cc1	i	i	i	i	-6.8*
O=C(Nc1nnc(CSCc2ccc(Cl)cc2)s1)c1cccc([N+](=O)[O-])c1	i	i	i	i	-9.5*
Cc1cc(=O)n2nc(N3CCC(C(=O)NCc4ccccc4Cl)CC3)sc2n1	i	i	i	i	i
CC(=O)CCc1oc2ccc(C)cc2c1-c1ccc(C)o1	i	i	i	i	i
Cc1cccc(N2CCC(N=CN(C)C)=N2)c1	i	i	i	i	i
O=C(N/N=C/c1ccc2cccc(OCc3ccccc3)c2n1)c1ccc(Cl)cc1	i	i	i	-9.9*	i
O=C(O)CCCCCN1C(=O)/C(=C\c2ccncc2)SC1=S	i	i	34*	i	i
Cc1ccc(Nc2cc(C)nc3ncnn23)cc1	i	i	i	i	i
CCn1ccnc1C(O)(c1ccccc1)c1ccccc1	i	i	i	i	i
O=C(Cc1ccc(Cl)cc1)Nc1ccccc1C(=O)N1CCCCC1	i	i	i	i	i
CC1(c2nnc(-c3ccc(Cl)cc3)o2)CC(c2c(Cl)cccc2Cl)=NO1 (configuration not stated)	i	i	i	-9.2*	i
C=C(C)COc1ccc(-c2ncnc(C(F)(F)F)c2-c2ccc(OC)cc2)c(O)c1	i	i	i	-7.1*	i
SMILES	MrgX1 allo act	RGS4 inh	MrgX1 agonist	RGS4 act	MrgX1 antagonist
NCC/C=C1/c2ccccc2CSc2ccccc21	i	i	i	-7*	i
COC(=O)C1=C(C)NC(=O)/C1=C\c1cc(C)n(-c2ccccc2F)c1C	i	i	i	i	-5.5*
CCCNC(=O)c1nc(C)n(-c2cc(Cl)cc(Cl)c2)n1	i	i	i	i	i
COc1ccc(-c2csc(NC(=O)c3ccc(C(C)(C)C)cc3)c2C(=O)O)cc1	14*	i	i	i	i
O=C(NC(Cc1ccccc1)C(=O)Oc1ccc2c(C(F)(F)F)cc(=O)oc2c1)OCc1ccccc1 (configuration not stated)	8.4*	i	i	i	i
COc1ccccc1-c1nnc(NC(=O)CSc2nncn2C)s1	i	i	i	i	i
CCS(=O)(=O)C1=NSC2=NC(=O)/C(=C\c3ccc(OC(=O)c4ccco4)c(OC)c3)C(=N)N21	28*	i	i	i	i
CC(OC(=O)/C(C#N)=C/c1ccc(N(C)C)cc1)C(=O)N(C)c1ccccc1 (configuration not stated)	i	i	i	-7.2*	i
O=C(c1cccs1)N1CCN(C23CC4CC(CC(C4)C2)C3)CC1	i	i	i	-7.3*	i
O=C1C2CC=CCC2C(=O)N1c1ccc(NCCc2ccc(Cl)cc2)c([N+](=O)[O-])c1 (configuration not stated)	i	i	i	i	i
COc1nc(N(c2ccccc2)c2ccccc2)nc(-n2ccnc2)n1	12*	i	i	i	i
O=C1c2ccccc2C(=O)N1CC(O)CNc1ccc(Br)cc1 (configuration not stated)	i	i	i	i	i
Cc1cccc(S(=O)(=O)Nc2nc3ccccc3nc2OC(C)C)c1	i	i	i	i	i
COc1ccc(NC(=O)CO/N=C2/CCCc3nonc32)c(OC)c1	i	i	i	i	-5.5*
COc1ccc(OCC(=O)N/N=C2\CCc3ccccc32)cc1	i	i	i	i	i
Cc1nn(-c2ccccc2)c(C)c1NC(=O)COC(=O)Cc1ccccc1F	i	i	i	i	i
COc1cccc2sc(Nc3nc(-c4ccccn4)cs3)nc12	7.8*	i	i	-8.7*	i
CN(CC(=O)N1CCOCC1)S(=O)(=O)c1ccc2ccccc2c1	i	i	i	i	i
O=C(O)C(c1ccccc1)N1CCCCC1 (configuration not stated)	i	i	i	i	-4.7*
COc1ccc(/C=N/OC/C(O)=C(\C#N)c2nc3ccccc3[nH]2)cc1	i	i	i	i	-5.6*
CC1CCc2c(sc(NC(=O)CSc3ncn[nH]3)c2C#N)C1 (configuration not stated)	i	i	i	i	i
CCCc1cc(=O)oc2cc(C)cc(O)c12	i	i	35*	i	i
COC(=O)c1cc2occc2n1Cc1nc(-c2ccc(Cl)cc2)oc1C	i	i	i	-7.2*	i
